Screening results from PubChem BioAssay.
The list is not random: actives were taken first. Their share in the collection is about 1.6%.
Smad3 inh: Smad3/FoxH1 peptide binding inhibitors, primary screen, biochemical, TR-FRET; Mothers against decapentaplegic homolog 3 (Homo sapiens), P84022; TR-FRET Smad3/Dy647-FoxH1 peptide binding, europium anti-His; inhibition, % at 25 µM; 0.29% of 88,000 active; AID 630, 2007;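 active means compounds that reduce the energy-transfer binding signal between the protein and its labelled peptide by more than half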;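 further: 0% = Smad3 plus labelled peptide maximal FRET and 100% = peptide-only background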
Target sequence (P84022 whole entry, looked up): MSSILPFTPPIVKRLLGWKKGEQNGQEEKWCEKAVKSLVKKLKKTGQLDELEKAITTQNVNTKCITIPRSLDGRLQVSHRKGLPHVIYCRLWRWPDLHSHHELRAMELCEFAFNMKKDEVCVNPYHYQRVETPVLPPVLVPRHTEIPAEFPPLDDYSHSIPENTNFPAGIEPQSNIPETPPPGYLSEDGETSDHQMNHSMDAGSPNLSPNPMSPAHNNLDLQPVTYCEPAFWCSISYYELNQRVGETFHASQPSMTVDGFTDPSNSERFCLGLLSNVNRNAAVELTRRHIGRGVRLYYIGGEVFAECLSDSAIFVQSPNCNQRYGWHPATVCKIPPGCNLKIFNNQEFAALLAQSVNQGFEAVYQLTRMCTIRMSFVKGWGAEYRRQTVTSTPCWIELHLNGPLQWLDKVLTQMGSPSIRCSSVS
CD11b adhes enh: enhancers of CD11b/CD18 adhesion to fibrinogen, primary screen, K562 cells, luminescence | AID 1499, 2009 | activation, % at 10 µM | ATPlite luminescence | 0.07% of 93,000 active;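 active means 10 µM primary screen giving 50% or more activity, confirmed by 40% or more on retest at that dose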
HIV Rev-RRE inh: HIV-1 Rev-RRE binding inhibitors, primary screen, biochemical, FRET, protein-RNA interaction; Rev peptide-RRE RNA binding; inhibition, % at 8 µM; 0.79% of 97,000 active; AID 704, 2007;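 active means inhibition above the screen-wide mean plus 3 SD, cut at about 35% in these data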;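 further: 0% = median DMSO wells and 100% = median Neomycin B control wells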
Target sequence (P05866 whole entry, looked up): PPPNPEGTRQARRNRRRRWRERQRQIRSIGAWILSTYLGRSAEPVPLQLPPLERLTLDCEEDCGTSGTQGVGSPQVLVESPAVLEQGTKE
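Test system: Cy5-tagged RRE RNA duplex with fluorescein-tagged Rev peptide | Read-out: % inhibition of FRET ratio versus controls | Probe or stimulus: Labelled Rev peptide | Incubation: 5 min RNA-compound premix plus 15 min binding step, 25 °C | Technique: FRET fluorescence readout | Benchmarks: DMSO low control, neomycin B high control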
Mac1 fbg inh: inhibitors of CD11b/CD18 adhesion to fibrinogen, primary screen, K562 cells, luminescence. Integrin beta-2 (Homo sapiens) + Integrin alpha-M (Homo sapiens), P05107+P11215. inhibition, % at 10 µM. 0.54% of 93,000 active. ATPlite luminescence; Mn2+ added to activate the integrin;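 active means primary inhibition of 50% or more at 10 µM, then 40% or more on retest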
sEH inhibitor: soluble epoxide hydrolase inhibitors, primary screen, biochemical, human sEH. Bifunctional epoxide hydrolase 2 (Homo sapiens), P34913. recombinant human sEH enzymatic activity assay. inhibition, % at 2 µM. 0.34% of 91,000 active. AID 707, 2007; in the data active means inhibition above about 80%
sEH act: soluble epoxide hydrolase activators, primary screen, biochemical, human sEH. AID 717, 2007. Bifunctional epoxide hydrolase 2 (Homo sapiens), P34913. 0.04% of 91,000 active. activation, % at 2 µM. purified human sEH enzymatic activity, activator screen; in the data active means activation above about 37%
Numbers without * were called inactive; . = no result given; [ ] = remark or other dose.

SMILES	Smad3 inh	CD11b adhes enh	HIV Rev-RRE inh	Mac1 fbg inh	sEH inhibitor	sEH act
O=[n+]1c2c(n([O-])c3cc(F)c(N4CCCC4)cc31)CCC2	6	.	66*[fluorescence artefact?]	.	0	3
CCc1cc(C(=O)Cc2ccc(F)cc2)c(O)cc1O	8	-6	.	103*	.	.
O=C1N=C(N2CCOCC2)S/C1=C/c1cccs1	.	.	3	.	3	-2
Cc1cc(C2C(C#N)=C(N)SC(N)=C2C#N)c(C)s1	21	6	83*[fluorescence artefact?]	-5	3	2
O=C(O)CNc1ccc(C(=O)O)cc1	3	.	.	.	.	.
N#C/C(=C(/O)COC(=O)CCc1ccc(S(=O)(=O)N2CCOCC2)cc1)c1nc2ccccc2[nH]1	-2	78	45*	-29	-4	8
COc1ccc(OC)c(/C=N/NC(=O)c2[nH]nc3c2CCc2ccccc2-3)c1	.	4	.	-22	.	.
CCn1c(C(=O)N2CCC(C(=O)NCCCSC3CCCCC3)CC2)cc2sccc21	1	3	3	-1	96*	-96
O=c1[nH]c(Nc2ccc(F)cc2)cc2ccccc12	.	4	47*	13	5	-4
NC1=CC(=O)c2cccc3cccc1c23	16	.	56*	.	0	2
O=S(=O)(C[C@H](O)C(Cl)(Cl)Cl)NNc1ccccc1	23	.	.	.	.	.
O=C(Nc1ccccc1O)c1ccccc1O	-5	-4	5	69*	6	-5
O=c1c2ccccc2c2ccccc2c(=O)n1-c1cc2c3ccccc3ccc2c2ccccc12	86*	.	.	.	.	.
O=[N+]([O-])c1ccccc1N/N=C/c1c[nH]c2ccccc12	.	.	3	.	1	1
O=C1N/C(=C\c2ccc(O)cc2)C(=O)c2ccccc21	.	4	69*	1	-1	2
OCCNc1ncnc2c1ncn2[C@H]1O[C@@H](CO)[C@H](O)[C@H]1O	25	.	.	.	.	.
O=C(c1ccccc1)N1CCN(c2ncnc3sc4c(c23)CCC4)CC1	-1	-10	3	51*	19	-16
CNc1ccc(Br)cc(C(=O)/C=C/c2cc(OC)ccc2OC)c1=O	2	.	55*	.	-4	5
CCOc1ccc(C2=C/C(=C/c3cccnc3)C(=O)O2)cc1	.	-3	111*[fluorescence artefact?]	-10	-19	22
CC1=c2c(oc3cc(O)c(Nc4c(C)cc(O)cc4O)c(C)c23)=CC(=O)C1=Nc1c(C)cc(O)cc1O	-4	.	.	.	.	.
Cc1ccc2nc(N3C(=O)C(O)=C(C(=O)c4ccco4)C3c3cccs3)sc2c1 (configuration not stated)	.	-6	9	52*	0	0
Cc1nc2sccn2c1-c1csc(NCc2ccccc2)n1	-1	-9	-3	109*	-1	0
Cc1ccc(-c2nc(N/N=C/c3ccncc3)c3ccccc3n2)cc1	7	-9	6	103*	-9	6
COc1ccccc1NS(=O)(=O)c1ccc(O)cc1	.	-4	6	0	0	-1
Cc1nc(NS(=O)(=O)c2cccs2)c2c3c(sc2n1)CCC3	-9	0	4	5	-6	7
SMILES	Smad3 inh	CD11b adhes enh	HIV Rev-RRE inh	Mac1 fbg inh	sEH inhibitor	sEH act
CC[C@@]1([N+](=O)[O-])C[C@H]2C=C[C@@H]1C2	32	.	.	.	.	.
CCn1c2ccccc2c2cc(N)ccc21	7	6	57*	-7	-10	11
CC(Cc1cccs1)NC(=O)Nc1cccc(Cl)c1 (configuration not stated)	8	-6	1	23	84*	-85
CCN(CC)S(=O)(=O)c1ccc(N2CCN(S(=O)(=O)c3ccc4c(c3)OCCO4)CC2)nc1	-3	-4	9	29	6	-4
CCOC(=S)SCC(=O)O	-5	.	.	.	.	.
COC(=O)C(C)(C)ONC(=O)Nc1ccccc1	.	3	.	-7	.	.
O=C1COC(c2ccccc2O)=NN1CCCN1CCCC1	12	.	.	.	.	.
CN1C[C@H](c2ccccc2)C(O)([C@]2(c3ccccc3)CN(C)C[C@H](c3ccccc3)C2=O)[C@H](c2ccccc2)C1 (some centres not stated)	6	.	.	.	.	.
C/C(=N\O)[C@@H]1C[C@H](CC(=O)O)C1(C)C	-1	.	.	.	.	.
CC(C)CN1C(=O)C(=O)N(CC(=O)NCc2ccc3c(c2)OCO3)C1=O	-2	-5	7	4	-22	22
Cc1nc(NS(=O)(=O)c2ccc(Br)cc2)c2c3c(sc2n1)CCC3	-11	-11	-1	93*	5	-1
O=C(Nc1ccccc1N1CCOCC1)c1ccccc1NS(=O)(=O)c1ccc(F)cc1	1	-1	3	3	33	-31
C/C(=N\Nc1cc(Cl)nc(C)n1)c1ccc(Cl)c(Cl)c1	.	-1	2	1	.	.
COc1ccc(NC(=S)NC(NC(=O)c2ccc(Cl)cc2Cl)C(Cl)(Cl)Cl)c([N+](=O)[O-])c1 (configuration not stated)	7	-3	6	83*	13	-14
Cc1cc(=O)[nH]c(SCC(=O)Nc2ccccc2C#N)c1C#N	.	-3	6	-1	4	-3
CC(C)OCCCNc1ncnc2c1[nH]c1ccccc12	-3	-9	8	84*	-6	5
COc1cc(C(=O)OCCNC(=O)c2ccncc2)cc(OC)c1OC	.	-2	.	18	.	.
CCN1CCN(c2nc3ccccc3nc2C(C#N)S(=O)(=O)c2ccc(C)cc2)CC1 (configuration not stated)	8	-4	2	-4	2	-4
Cc1cc(=O)[nH]c(SCC(=O)Nc2ccc(Br)cc2)c1C#N	1	-6	2	93*	-1	-2
NS(=O)(=O)c1cc(Br)c(N=Nc2ccc(O)c3ncccc23)c(Br)c1	77*	.	.	.	.	.
Cc1ccc2[nH]c3c(c2c1)CN(C(=O)CN1CCN(Cc2ccc4c(c2)OCO4)CC1)CC3	-5	-2	4	14	-8	6
Cc1ccc(/C=C2/NC(=O)N(Cc3ccccc3)C2=O)s1	.	1	50*	18	16	-13
O=S(=O)(Nc1ncnc2sc3c(c12)CCC3)c1ccc(Cl)s1	-2	-10	10	87*	-1	4
